Experimental data taken from ChEMBL document CHEMBL3864137, “Design, Synthesis, and Pharmacological Evaluation of 2-(2,5-Dimethyl-5,6,7,8-tetrahydroquinolin-8-yl)-N-aryl Propanamides as Novel Smoothened (Smo) Antagonists” (J Med Chem, 2016).
Values belong to the compound of their own block, whether it stands above or below them. Activity calls are given as the source filed them. No cut-off for these calls is given here.

What was measured:
Protein smoothened = Protein smoothened (Mus musculus, UniProt P56726); experiment: Inhibition of Smo-mediated Hh signalling pathway in mouse Shh Light2 cells by Gli-luciferase reporter gene assay; format: cell-based
In short: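 Light II cells (NIH-3T3 stably carrying a Gli-responsive firefly luciferase reporter plus a Renilla luciferase vector), seeded in 96-well plates and treated. Firefly/Renilla activity in the lysates read by dual luciferase assay on a luminometer. IC50 is the mean ± SD of three separate experiments.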

[1] = target: Voltage-gated inwardly rectifying potassium channel KCNH2 (Homo sapiens, UniProt Q12809); experiment: Inhibition of human ERG
[2] = Cytotoxicity against human KB cells; format: toxicity, cell-based
LS174T = experiment: Inhibition of PGE2-stimulated TCF/LEF transactivation in human LS174T cells at 20 uM measured after 6 hrs by dual luciferase reporter gene assay; format: cell-based
In short: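 LS174T cells stimulated with PGE2 and treated for 6 h, then lysed for dual luciferase reporter analysis of TCF/LEF activity. Mean ± SD.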

[3] = target: Protein smoothened (Homo sapiens) (UniProt Q99835); conditions: HEK293, 5 uM
[4] = target: Protein smoothened (Homo sapiens) (UniProt Q99835); conditions: HEK293, 5 uM; remark: listed apart in the source
[5] = AUC (0 to infinity) in Sprague-Dawley rat at 1 mg/kg, iv; format: ADME, organism-based; set-up: dose 1 mg/kg, time infinity, route intravenous; conditions: in vivo
In short: (§1)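 SD rats; single dose 1.0 mg/kg i.v. or 3.0 mg/kg p.o., vehicle DMSO, Tween 80, normal saline. Plasma concentration–time profiles give CL, Vss, T1/2, Cmax, Tmax, AUC0-∞ and MRT, with oral bioavailability F estimated from p.o. versus i.v. exposure. Values are the average of three runs.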

[6] = In vivo inhibition of Smo-mediated Hh signalling pathway in athymic nude mouse implanted with mouse Ptch+/- p53-/- medulloblastoma cells assessed as suppression of Gli1-mRNA expression at 25 and 50 mg/kg, ip bid for 13 days measured 4 hrs post last dose by RT-qPCR analysis; format: functional, organism-based
In short: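 Nude mice bearing subcutaneous Ptch+/-;p53-/- medulloblastoma allografts dosed i.p. twice daily for 13 days. Tumors collected 4 h after the last dose for Gli1 mRNA measurement; mean ± SD.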

[7] = target: Protein smoothened (Homo sapiens) (UniProt Q99835); experiment: Antagonist activity at wild-type Smo (unknown origin) expressed in mouse Shh Light2 cells assessed as suppression of Gli-mRNA expression measured after 36 hrs by dual luciferase reporter gene assay; format: cell-based; conditions: in the assay text read “Gli-luciferase activity” for “Gli-mRNA expression”
In short: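 Light II cells transfected with wild-type Smo plasmid to drive Gli-luciferase, exposed to compound for 36 h, then harvested for dual luciferase reporter assay. Mean ± SD.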

[8] = target: Protein smoothened (Mus musculus) (UniProt P56726); experiment: Inhibition of Smo-mediated Hh signalling pathway in mouse Shh Light2 cells assessed as suppression of Gli1-mRNA expression at 0.1 uM measured after 36 hrs by RT-qPCR analysis; format: cell-based
[9] = Oral bioavailability in Sprague-Dawley rat at 3 mg/kg; format: ADME, organism-based; conditions: in vivo; in short: as §1
[10] = Tmax in Sprague-Dawley rat at 3 mg/kg, po; format: ADME, organism-based; conditions: in vivo; in short: as §1
[11] = target: Protein smoothened (Mus musculus) (UniProt P56726); experiment: Inhibition of Smo in mouse medulloblastoma cells isolated from Ptch+/- p53-/- mouse assessed as decrease in Gli1-mRNA expression at 0.1 uM by qRT-PCR analysis
Medulloblastoma cell = experiment: Antiproliferative activity against mouse medulloblastoma cells isolated from Ptch+/- p53-/- mouse measured after 72 hrs by MTS assay; format: functional
In short: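 Medulloblastoma cells from Ptch+/-;p53-/- allografts in nude mice, minced and collagenase-digested, grown in Neurobasal A with B-27, EGF 20 ng/ml, bFGF 20 ng/ml, nonessential amino acids and N-acetyl cysteine 60 µg/ml. Seeded in 96-well plates, treated 72 h, viability read by MTS; mean ± SD.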

Mus musculus = experiment: Toxicity in athymic nude mouse implanted with mouse Ptch+/- p53-/- medulloblastoma cells assessed as body weight loss at 25 and 50 mg/kg, ip bid for 13 days; format: organism-based; conditions: in vivo, 312 h
In short: (§2)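 Primary Ptch+/-;p53-/- medulloblastoma passaged subcutaneously in athymic nude mice as 1 mm3 fragments in the right flank. Dosing began at 100–150 mm3: i.p. 25 or 50 mg/kg twice daily for 13 days. Calipers twice weekly, volume = L×W²/2, TGI from volume change against vehicle. Body weight tracked; tumor mean ± SEM, weight mean ± SD.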

[12] = Volume of distribution at steady state in Sprague-Dawley rat at 1 mg/kg, iv; format: ADME, organism-based; conditions: in vivo, read-out: Vdss; in short: as §1
[13] = Induction of apoptosis in mouse medulloblastoma cells isolated from Ptch+/- p53-/- mouse assessed as early apoptotic cells at 10 uM measured after 24 hrs by Annexin V-FITC/propidium iodide staining based flow cytometry (reference value: 0.7%); format: functional, Medulloblastoma cell
[14] = Half life in Sprague-Dawley rat at 1 mg/kg, iv; format: ADME, organism-based; conditions: in vivo; in short: as §1
[15] = Half life in Sprague-Dawley rat at 3 mg/kg, po; format: ADME, organism-based; conditions: in vivo; in short: as §1
[16] = Induction of apoptosis in mouse medulloblastoma cells isolated from Ptch+/- p53-/- mouse assessed as late apoptotic cells at 10 uM measured after 24 hrs by Annexin V-FITC/propidium iodide staining based flow cytometry (reference value: 0.1%); format: functional, Medulloblastoma cell
[17] = Cmax in Sprague-Dawley rat at 3 mg/kg, po; format: ADME, organism-based; set-up: dose 3 mg/kg, route oral; conditions: in vivo; in short: as §1
[18] = target: Protein smoothened (Homo sapiens) (UniProt Q99835); experiment: Displacement of BODIPY-cyclopamine from human Smo expressed in HEK293 cells at 0.1 uM measured after 10 hrs by FACS analysis; format: cell-based
In short: (§3)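 HEK293 cells on coverslips transfected with hSmo constructs and incubated with BODIPY-cyclopamine plus test drug for 10 h. After PBS wash, paraformaldehyde fixation and Triton X-100 permeabilization, cells were either analysed by FACS or DAPI-mounted for fluorescence microscopy; three experiments.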

[19] = MRT (0 to infinity) in Sprague-Dawley rat at 1 mg/kg, iv; format: ADME, organism-based; conditions: in vivo; in short: as §1
[20] = Clearance in Sprague-Dawley rat at 1 mg/kg, iv; format: ADME, organism-based; conditions: in vivo; in short: as §1
[21] = target: Protein smoothened (Homo sapiens) (UniProt Q99835); experiment: Displacement of BODIPY-cyclopamine from human Smo expressed in HEK293 cells at 0.1 uM measured after 10 hrs by DAPI staining based fluorescence microscopic assay; format: cell-based; in short: as §3
[22] = AUClast in Sprague-Dawley rat at 3 mg/kg, po; format: ADME, organism-based; set-up: dose 3 mg/kg, time 0 - last, route oral; conditions: in vivo; in short: as §1
[23] = Antitumor activity against mouse Ptch+/- p53-/- medulloblastoma cells implanted in athymic nude mouse assessed as tumor growth inhibition at 25 mg/kg, ip bid for 13 days relative to control; format: functional; conditions: Medulloblastoma cell, 312 h, read-out: TGI; in short: as §2
[24] = AUClast in Sprague-Dawley rat at 1 mg/kg, iv; format: ADME, organism-based; set-up: dose 1 mg/kg, time 0 - last, route intravenous; conditions: in vivo; in short: as §1
[25] = AUC (0 to infinity) in Sprague-Dawley rat at 3 mg/kg, po; format: ADME, organism-based; set-up: dose 3 mg/kg, route oral, time infinity; conditions: in vivo; in short: as §1
[26] = target: Protein smoothened (Mus musculus) (UniProt P56726); experiment: Potency index, ratio of vismodegib IC50 to test compound IC50 for Smo-mediated Hh signalling pathway in mouse Shh Light2 cells; format: cell-based
In short: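 Ratio of reference to test IC50, both taken from the Gli-luc dual luciferase assay in light II cells (NIH-3T3 with stable Gli-firefly reporter and Renilla vector). IC50 values are from three separate experiments.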

[27] = Antitumor activity against mouse Ptch+/- p53-/- medulloblastoma cells implanted in athymic nude mouse assessed as tumor growth inhibition at 50 mg/kg, ip bid for 13 days relative to control; format: functional; conditions: Medulloblastoma cell, 312 h, read-out: TGI; in short: as §2
[28] = MRT (0 to infinity) in Sprague-Dawley rat at 3 mg/kg, po; format: ADME, organism-based; conditions: in vivo; in short: as §1
[29] = Cytotoxicity against mouse L1210 cells by MTT assay; format: functional, cell-based

Chain of Protein smoothened (Homo sapiens) (Q99835 whole entry): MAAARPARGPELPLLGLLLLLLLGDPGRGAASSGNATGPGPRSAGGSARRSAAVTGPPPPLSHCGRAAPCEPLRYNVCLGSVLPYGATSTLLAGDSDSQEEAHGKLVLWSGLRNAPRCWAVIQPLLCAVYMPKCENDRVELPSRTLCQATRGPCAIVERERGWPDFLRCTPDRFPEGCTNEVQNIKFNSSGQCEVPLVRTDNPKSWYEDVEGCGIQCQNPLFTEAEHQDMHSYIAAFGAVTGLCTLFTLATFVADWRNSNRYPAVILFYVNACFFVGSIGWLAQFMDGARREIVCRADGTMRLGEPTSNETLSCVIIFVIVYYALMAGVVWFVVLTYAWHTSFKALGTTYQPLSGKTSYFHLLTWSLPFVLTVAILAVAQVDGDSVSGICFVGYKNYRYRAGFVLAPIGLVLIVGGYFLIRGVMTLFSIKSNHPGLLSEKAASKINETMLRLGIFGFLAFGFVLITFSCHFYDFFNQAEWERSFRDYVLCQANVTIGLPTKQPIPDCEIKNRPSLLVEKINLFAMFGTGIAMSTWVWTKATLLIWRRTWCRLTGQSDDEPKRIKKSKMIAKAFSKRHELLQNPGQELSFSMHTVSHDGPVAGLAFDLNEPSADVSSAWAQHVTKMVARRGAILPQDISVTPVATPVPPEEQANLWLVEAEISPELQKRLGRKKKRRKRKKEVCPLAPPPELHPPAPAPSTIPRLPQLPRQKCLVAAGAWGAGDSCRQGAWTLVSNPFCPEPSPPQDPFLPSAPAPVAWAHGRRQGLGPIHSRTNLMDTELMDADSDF
Chain of Protein smoothened (P56726 whole entry): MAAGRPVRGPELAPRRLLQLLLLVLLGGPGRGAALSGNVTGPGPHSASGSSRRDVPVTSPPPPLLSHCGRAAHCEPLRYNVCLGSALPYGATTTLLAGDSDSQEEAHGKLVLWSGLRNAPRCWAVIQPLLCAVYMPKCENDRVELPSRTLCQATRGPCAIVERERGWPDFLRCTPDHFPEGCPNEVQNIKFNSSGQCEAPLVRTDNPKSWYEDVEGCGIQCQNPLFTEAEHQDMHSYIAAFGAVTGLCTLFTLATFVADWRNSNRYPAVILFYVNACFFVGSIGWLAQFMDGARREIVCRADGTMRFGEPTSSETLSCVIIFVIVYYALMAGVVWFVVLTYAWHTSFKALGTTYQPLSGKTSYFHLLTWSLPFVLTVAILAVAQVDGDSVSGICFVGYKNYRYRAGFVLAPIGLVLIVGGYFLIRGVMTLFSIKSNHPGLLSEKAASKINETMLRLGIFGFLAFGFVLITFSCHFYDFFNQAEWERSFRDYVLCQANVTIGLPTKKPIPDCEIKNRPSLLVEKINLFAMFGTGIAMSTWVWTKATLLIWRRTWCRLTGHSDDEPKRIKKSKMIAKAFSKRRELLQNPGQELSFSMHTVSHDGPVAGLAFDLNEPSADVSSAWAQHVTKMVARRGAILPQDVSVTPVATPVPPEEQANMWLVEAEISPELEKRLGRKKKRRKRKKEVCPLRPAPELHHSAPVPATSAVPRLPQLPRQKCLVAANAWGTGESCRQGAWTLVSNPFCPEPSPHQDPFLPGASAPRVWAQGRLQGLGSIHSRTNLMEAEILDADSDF
Chain of Protein smoothened (Mus musculus) (P56726 whole entry): as above
Chain of Voltage-gated inwardly rectifying potassium channel KCNH2 (Q12809 whole entry): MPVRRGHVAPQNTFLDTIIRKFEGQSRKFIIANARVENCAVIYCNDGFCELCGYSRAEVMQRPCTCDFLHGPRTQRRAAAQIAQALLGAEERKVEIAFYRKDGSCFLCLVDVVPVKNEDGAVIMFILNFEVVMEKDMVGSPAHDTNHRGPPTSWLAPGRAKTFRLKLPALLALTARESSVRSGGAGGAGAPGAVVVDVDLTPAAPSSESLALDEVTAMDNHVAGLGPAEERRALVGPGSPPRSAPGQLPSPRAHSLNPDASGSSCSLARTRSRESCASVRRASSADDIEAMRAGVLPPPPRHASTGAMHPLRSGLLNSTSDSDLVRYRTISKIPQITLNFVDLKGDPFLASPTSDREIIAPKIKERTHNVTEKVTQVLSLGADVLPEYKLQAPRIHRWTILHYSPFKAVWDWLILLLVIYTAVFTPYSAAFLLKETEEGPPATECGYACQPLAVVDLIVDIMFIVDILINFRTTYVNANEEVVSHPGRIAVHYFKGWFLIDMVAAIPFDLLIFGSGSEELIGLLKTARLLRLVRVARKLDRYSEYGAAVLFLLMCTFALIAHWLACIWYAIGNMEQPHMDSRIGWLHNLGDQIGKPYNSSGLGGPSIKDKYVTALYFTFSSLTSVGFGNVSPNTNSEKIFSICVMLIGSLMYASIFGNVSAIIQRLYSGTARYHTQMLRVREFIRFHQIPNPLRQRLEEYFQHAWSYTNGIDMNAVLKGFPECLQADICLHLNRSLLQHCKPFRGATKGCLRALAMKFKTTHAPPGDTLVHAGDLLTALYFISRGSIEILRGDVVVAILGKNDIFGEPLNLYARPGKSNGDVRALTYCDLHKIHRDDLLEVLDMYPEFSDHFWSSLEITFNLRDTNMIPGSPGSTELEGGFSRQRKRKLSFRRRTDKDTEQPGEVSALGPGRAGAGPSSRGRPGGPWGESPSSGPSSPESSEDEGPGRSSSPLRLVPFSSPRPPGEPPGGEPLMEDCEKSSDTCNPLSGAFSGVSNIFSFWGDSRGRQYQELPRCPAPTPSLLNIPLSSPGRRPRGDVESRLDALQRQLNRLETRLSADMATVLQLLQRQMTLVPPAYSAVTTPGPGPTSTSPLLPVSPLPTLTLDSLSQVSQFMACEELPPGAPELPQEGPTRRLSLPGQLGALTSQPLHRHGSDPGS

- IC50 (Protein smoothened): 220 nM
SMILES: Cc1ccc2c(n1)[C@H]([C@@H](C)C(=O)Nc1ccc(Cl)c(-c3nc(C4CC4)no3)c1)CC[C@H]2C

- IC50 (Protein smoothened): > 1000 nM
SMILES: Cc1nc2c(s1)C[C@@H]1[C@H](C2)[C@H]([C@@H](C)C(=O)Nc2ccc(Cl)c(-c3ccccn3)c2)CC[C@H]1C

- IC50 (Protein smoothened): 84.5 nM
SMILES: Cc1ccc2c(n1)[C@H]([C@@H](C)C(=O)Nc1ccc(Cl)c(-c3nc4cc(OC(F)(F)F)ccc4n3C)c1)CC[C@H]2C

- AUC(0-inf) [5]: 1840 ng·h/mL
- inhibition [7]: Dose-dependent effect
- inhibition [8]: Active
- bioavailability [9]: 27.4%
- Tmax [10]: 0.25 h
- inhibition [11]: Active
- Vd [12]: 2.23 L/kg
- half-life [14]: 5.95 h
- half-life [15]: 1.4 h
- Cmax [17]: 799 ng/mL
- IC50 (Protein smoothened): 9.53 nM
- inhibition [18]: Active
- MRT inf [19]: 3.97 h
- clearance [20]: 9.31 mL/min/kg
- inhibition [21]: Active
- AUC(0-t) [22]: 1460 ng·h/mL
- AUC(0-t) [24]: 1780 ng·h/mL
- AUC(0-inf) [25]: 1480 ng·h/mL
- Ratio IC50 [26]: 4 to 5
- MRT inf [28]: 1.53 h
SMILES: Cc1ccc2c(n1)[C@H]([C@@H](C)C(=O)Nc1ccc(Cl)c(-c3nc4ccccc4n3C)c1)CC[C@H]2C
- inhibition [6]: Active
- Activity (Medulloblastoma cell): Dose-dependent effect
- Activity (Mus musculus): Non-Toxic
- Activity [13]: 21.7%
- IC50 [1]: > 15000 nM
- Activity [16]: 4.6%
- IC50 [2]: > 20000 nM
- inhibition in vivo at 25 mg/kg [23]: 81.7%
- inhibition in vivo at 50 mg/kg [27]: 91.5%

- IC50 (Protein smoothened): > 1000 nM
SMILES: Cc1ccc2c(n1)[C@H]([C@@H](C)C(=O)Nc1ccc(Cl)c(-c3ccc(N4C[C@@H](C)O[C@@H](C)C4)cn3)c1)CC[C@H]2C

- IC50 (Protein smoothened): 52.6 nM
SMILES: Cc1ccc2c(n1)[C@H]([C@@H](C)C(=O)Nc1ccc(Cl)c(-c3nc4ccc(OC(F)(F)F)cc4n3C)c1)CC[C@H]2C

- IC50 (Protein smoothened): 243 nM
SMILES: Cc1ccc2c(n1)[C@H]([C@@H](C)C(=O)Nc1ccc(Cl)c(-c3nc4ccccc4o3)c1)CC[C@H]2C

Second part, the compound before the results:

SMILES: C[C@@H]1CC[C@@H]2[C@]34OO[C@](C)(CC[C@@H]13)OC4O[C@]2(C)C(=O)Nc1ccc(Cl)c(-c2ccccn2)c1 (some centres not stated)
- IC50 (Protein smoothened): 180 nM

SMILES: C[C@H]1[C@@H](CC(=O)Nc2ccc(Cl)c(-c3ccccn3)c2)O[C@@H]2O[C@@]3(C)CC[C@H]4[C@H](C)CC[C@@H]1[C@@]24OO3
- IC50 [1]: > 15000 nM
- IC50 (Protein smoothened): 241 nM
- IC50 [2]: 6610 nM

SMILES: O=S(=O)(NCCNC/C=C/c1ccc(Br)cc1)c1cccc2cnccc12
- inhibition (LS174T): Active

SMILES: C[C@@H]1CC[C@@H]([C@@H](C)C(=O)Nc2ccc(Cl)c(-c3ccccn3)c2)[C@H]2CC(O)CC[C@H]21 (some centres not stated)
- IC50 (Protein smoothened): > 1000 nM

SMILES: CC1=C2C[C@H]3[C@@H](CC=C4C[C@@H](O)CC[C@@]43C)[C@@H]2CC[C@]12O[C@@H]1C[C@H](C)CN[C@H]1[C@H]2C
- inhibition [3]: Active
- inhibition [4]: Active

SMILES: COC(=O)[C@H](C)c1ccc(C)c2ccc(C(=O)Nc3ccc(Cl)c(-c4ccccn4)c3)nc12
- IC50 (Protein smoothened): 270 nM

SMILES: C[C@H]1[C@@H](CC(=O)Nc2ccc(Cl)c(-c3ccccn3)c2)O[C@@H]2O[C@@]3(C)CC[C@H]4[C@H](C)CC[C@@H]1[C@@]24O3
- IC50 (Protein smoothened): 184 nM

SMILES: C[C@H]1[C@@H](O[C@@H](C#N)c2ccc(Br)cc2)O[C@@H]2O[C@@]3(C)CC[C@H]4[C@H](C)CC[C@@H]1[C@@]24OO3
- IC50 [29]: 10 nM

SMILES: CC(=O)Nc1nc2c(s1)C[C@@H]1[C@H](C2)[C@H]([C@@H](C)C(=O)Nc2ccc(Cl)c(-c3ccccn3)c2)CC[C@H]1C
- IC50 (Protein smoothened): > 1000 nM
